Reference: ChEMBL document CHEMBL4610124, “Novel Thienopyrimidine Inhibitors of Leishmania N-Myristoyltransferase with On-Target Activity in Intracellular Amastigotes” (J Med Chem, 2020)

Experiments:
[1] = Inhibition of Leishmania donovani NMT using p60 SRC(2 to […]) as substrate by CPM dye based fluorescence assay
[2] = target: T1, Glycylpeptide N-tetradecanoyltransferase 1 (Homo sapiens, UniProt P30419); assay type: ADME
T1 sequence (P30419 whole entry): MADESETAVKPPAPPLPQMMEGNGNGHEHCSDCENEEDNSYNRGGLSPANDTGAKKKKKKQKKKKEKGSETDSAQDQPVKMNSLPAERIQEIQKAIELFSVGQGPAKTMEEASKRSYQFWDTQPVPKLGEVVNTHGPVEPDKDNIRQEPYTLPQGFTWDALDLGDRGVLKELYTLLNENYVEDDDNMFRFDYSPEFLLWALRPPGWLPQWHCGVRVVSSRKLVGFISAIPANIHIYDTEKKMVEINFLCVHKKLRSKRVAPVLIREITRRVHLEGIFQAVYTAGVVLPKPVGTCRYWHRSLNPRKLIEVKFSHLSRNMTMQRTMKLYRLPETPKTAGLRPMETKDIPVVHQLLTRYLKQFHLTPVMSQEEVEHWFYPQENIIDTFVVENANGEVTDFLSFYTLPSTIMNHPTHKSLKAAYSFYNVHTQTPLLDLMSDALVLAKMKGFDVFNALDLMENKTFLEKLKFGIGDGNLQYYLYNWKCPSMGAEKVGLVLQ

[3] = system: human NMT1 versus Leishmania donovani NMT; assay: Selectivity ratio of IC50 for human NMT1 to IC50 for Leishmania donovani NMT; assay type: toxicity; conditions: read-out: Ratio IC50
Procedure, shortened: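 Ratio of IC₅₀ for HsNMT1 to IC₅₀ for LdNMT. Both were measured in a fluorogenic CPM assay, in which coenzyme A released by acyl transfer is detected with the thiol-reactive dye CPM.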

[4] = Inhibition of Leishmania major NMT using p60 SRC(2 to […]) as substrate by CPM dye based fluorescence assay
Leishmania donovani [5] = assay: Antileishmanial activity against Leishmania donovani MHOM/ET/67/HU3 intracellular amastigotes measured after 72 hrs by alamar blue dye based fluorescence assay; assay type: functional, organism-based; conditions: MHOM/ET/67/HU3, 72 h
Procedure, shortened: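 Ex vivo L. donovani LV9 amastigotes, kept by serial passage in Rag-2−/− mice, isolated from infected spleens by homogenization and saponin lysis. Plated at 4 × 10⁵ per well in RPMI with 20% heat-inactivated FCS, adenine, 20 mM MES (pH 5.5), hemin, biopterin and biotin.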

Leishmania donovani [6] = assay: Effect on total NMT expression in Leishmania donovani MHOM/ET/67/HU3 intracellular amastigotes after 12 hrs in presence of YnMyr by Western blot analysis; assay type: ADME, organism-based
Procedure, shortened: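 Amastigotes from spleens of Rag-2−/− mice, isolated by saponin lysis, seeded at 7.5 × 10⁷/mL in RPMI/10% FCS with inhibitor for 1 h at 37 °C. Then resuspended in fresh medium with inhibitor plus YnMyr (50 μM final) for 12 h. Lysates were click-labelled and run on SDS-PAGE, then immunoblotted with anti-LdNMT antibody.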

Row | SMILES | IC50 [1] | IC50 [2] | selectivity ratio [3] | IC50 [4] | EC50 (Leishmania donovani [5]) | Activity (Leishmania donovani [6])
1 | COc1ccc2nc(N(C)C3CCN(C)CC3)nc(N(C)CCC#N)c2c1 | 0.5 µM | > 100 µM | > 200 |  |  | 
2 | CCN1CCC(N(C)c2nc(N(C)CCC#N)c3ccccc3n2)CC1 | 0.97 µM |  |  | 0.95 µM | > 50 µM | 
3 | CN(C)CCCN(C)c1nc(N(C)CCC#N)c2cccnc2n1 | 2.4 µM | > 100 µM | > 42 |  |  | 
4 | CN1CCC(N(C)c2nc(N3CCC[C@H]3CC#N)c3sccc3n2)CC1 | 0.15 µM | > 100 µM | > 660 |  | 19 µM | 
5 | CC(C)CN1CCC(N(C)c2nc(N(C)CCC#N)c3sccc3n2)CC1 | 4 µM | > 100 µM | > 25 |  |  | 
6 | CN(CCC#N)c1nc(N(C)C2CCNC2)nc2ccccc12 (stereo unspecified) | 5.8 µM |  |  | 4.9 µM |  | 
7 | CN(C)CCCN(C)c1nc(N(C)CCO)c2sccc2n1 | 22 µM |  |  | 36 µM |  | 
8 | CNCCCN(C)c1nc(N(C)CCC#N)c2sccc2n1 | 5.2 µM |  |  |  |  | 
9 | CCN(C)c1nc(N(C)C2CCNCC2)nc2ccc(S(=O)(=O)Nc3c(C)nn(C)c3C)cc12 |  | 1.7 µM | 5.2 |  |  | 
10 | COC[C@@H]1CCCN1c1nc(N(C)C2CCN(C)CC2)nc2ccsc12 | 0.87 µM | > 100 µM | > 120 |  | 26 µM | 
11 | CC(=O)N(C)CCN(C)c1nc(N(C)CCCN(C)C)nc2ccsc12 | > 100 µM | > 100 µM |  |  |  | 
12 | CN(CCCN(C)c1nc(N(C)CCC#N)c2sccc2n1)Cc1ccccc1 | > 100 µM |  |  |  |  | 
13 | COCCN(C)c1nc(N(C)CCCN(C)C)nc2ccsc12 | 44 µM |  |  |  |  | 
14 | CN(CCC#N)c1nc(N(C)C2CCNCC2)nc2ccccc12 |  | > 100 µM |  | 1.1 µM | > 50 µM | 
15 | CN(C)CCCN(C)c1nc(N(C)CCC#N)c2sc(C(C)(C)C)cc2n1 | 0.36 µM |  |  | 0.16 µM | 37 µM | 
16 | CC(C)CN(C)CCCN(C)c1nc(N(C)CCC#N)c2sccc2n1 | > 100 µM |  |  |  |  | 
17 | CN(C)CCCN(C)c1nc(N2CCC[C@H]2CO)c2sccc2n1 |  |  |  | 19 µM | > 50 µM | 
18 | CCN(C)c1nc(N(C)CCCN(C)C)nc2ccc(S(=O)(=O)Nc3c(C)nn(C)c3C)cc12 | 0.23 µM | 1.1 µM | 4.6 |  |  | 
19 | CN1CCC(N(C)c2nc(N(C)CCC#N)c3sccc3n2)CC1 | 0.34 µM | 5.7 µM |  | 0.2 µM |  | Non-Toxic
20 | CN(CCC#N)c1nc(N(C)[C@H]2C[C@H]3CC[C@@H](C2)N3C)nc2ccccc12 | 16 µM | > 100 µM |  | 13 µM | > 50 µM | 
21 | CCN(C)c1nc(N(C)C2CCN(Cc3ccccc3)CC2)nc2ccsc12 | > 100 µM |  |  |  |  | 
22 | CN(C)CCCN(C)c1nc(N(C)CCC#N)c2sccc2n1 | 0.15 to 0.59 µM | > 100 µM | > 170 | 2.7 µM | > 50 µM | 
23 | CCN(C)c1nc(N(C)C2CCN(C)CC2)nc2ccc(S(=O)(=O)Nc3c(C)nn(C)c3C)cc12 | 0.2 µM | 2.3 µM | 11 |  |  | 
24 | CN(C)CCCN(C)c1nccc(N(C)CCC#N)n1 | > 100 µM | > 100 µM |  |  |  | 
25 | CN(C)CCCN(C)c1nc(N(C)CCC#N)c2ccccc2n1 |  |  |  | 2.1 µM | > 50 µM | 
26 | CN(CCC#N)c1nc(N(CCO)C2CCNCC2)nc2ccccc12 |  |  |  | 8.2 µM |  | 
27 | CN(C)CCCN(C)c1ncc2sccc2n1 | > 100 µM |  |  |  |  | 
28 | COc1ccc2c(N(C)CCC#N)nc(N(C)CCCN(C)C)nc2c1 | 9.5 µM |  |  |  |  | 

Row | SMILES | IC50 [1] | IC50 [2] | selectivity ratio [3] | IC50 [4] | EC50 (Leishmania donovani [5]) | Activity (Leishmania donovani [6])
29 | CN(C)CCCN(C)c1nc(N(C)CCC(N)=O)c2sccc2n1 |  |  |  | 13 µM | > 50 µM | 
30 | CN(C)CCCN(C)c1nc(N(C)CCC(=O)N(C)C)c2sccc2n1 | 54 µM |  |  |  |  | 
31 | CN(c1nc(N2CCC[C@H]2CC#N)c2sccc2n1)C1CCNCC1 | 0.21 µM | 1.6 µM | 7.8 |  |  | 
32 | CN(C)CCCN(C)c1nc(N(C)CCC#N)c2cc(-c3ccccc3)ccc2n1 | 0.39 µM | > 100 µM | > 260 |  |  | 
33 | CN(CCC#N)c1nc(N(C)C2CCNC2)nc2cc(C(C)(C)C)sc12 (stereo unspecified) | 5.5 µM | > 100 µM | > 18 |  | 21 µM | 
34 | CN(CCC#N)c1nc(N(C)C2CCN(Cc3ccccc3)CC2)nc2ccsc12 | 27 µM |  |  |  |  | 
35 | COCCN(C)c1nc(N2CCN(C)CC2)nc2ccsc12 | 23 µM |  |  |  |  | 
36 | CN1CCC(N(C)c2nc(N(C)CCC#N)c3sc(C(C)(C)C)cc3n2)CC1 | 0.046 µM | 0.55 µM |  | 0.042 µM |  | 
37 | CN1CCC(N(C)c2nc(N(C)CCC#N)c3cc(Br)ccc3n2)C1 (stereo unspecified) | 5.5 µM | > 100 µM | > 18 |  |  | 
38 | CCN(C)c1nc(N(C)CCCN(C)C)nc2ccsc12 |  | > 100 µM | > 8 | 13 µM |  | 
39 | CN(CCCO)c1nc(N(C)CCC#N)c2sccc2n1 | > 100 µM |  |  |  |  | 
40 | CN1CCC(N(C)c2nc(N(C)CCC#N)c3cc(Br)ccc3n2)CC1 | 0.95 µM | > 100 µM | > 20 |  |  | 
41 | Cc1ccccc1-c1ccc2nc(N(C)CCCN(C)C)nc(N(C)CCC#N)c2c1 | 0.67 µM | > 100 µM | > 150 |  |  | 
42 | CN1CCC(N(C)c2nc(N(C)CCC#N)c3sc(C(C)(C)C)cc3n2)C1 (stereo unspecified) |  |  |  |  |  | Non-Toxic
43 | CN(C)CCCN(C)c1nc(N(C)CCCO)c2sccc2n1 |  |  |  | 40 µM | > 50 µM | 
44 | CN(CCC#N)c1nc(N(C)C2CCNCC2)nc2ccsc12 | 0.5 µM | 11 µM | 22 |  | > 50 µM | 
45 | COc1ccc(-c2ccc3nc(N(C)CCCN(C)C)nc(N(C)CCC#N)c3c2)c(C)c1 | 6.6 µM | > 100 µM | > 15 |  |  | 
46 | COC[C@@H]1CCCN1c1nc(N(C)C2CCNCC2)nc2ccsc12 | 4.3 µM | 5 µM | 1.2 |  |  | 
47 | CN(CCC#N)c1nc(N2CCNCC2)nc2ccsc12 | 28 µM |  |  |  |  | 
48 | COc1ccc2nc(N(C)CCCN(C)C)nc(N(C)CCC#N)c2c1 | 1.8 µM | > 100 µM | > 56 |  |  | 
49 | CN1CCN(c2nc(N(C)CCC#N)c3sccc3n2)CC1 | 30 µM |  |  |  |  | 
50 | CN(C)CCCN(C)c1nc(N(C)CCC#N)c2c(ncn2C)n1 | > 100 µM | > 100 µM |  |  |  | 
51 | CN(C)CCCN(C)c1nc(N(C)CCC#N)c2cc(Br)ccc2n1 | 0.35 µM |  |  |  | 17 µM | 
52 | CN(CCC#N)c1nc(N(C)C2CCOCC2)nc2ccsc12 | > 100 µM |  |  |  |  | 
53 | CCN(C)c1nc(N(C)C2CCN(C)CC2)nc2ccsc12 |  | 7.9 µM |  | 0.73 µM | > 50 µM | 
54 | CN(CCC#N)c1nc(N(C)C2CCN(Cc3ccccc3)C2)nc2cc(C(C)(C)C)sc12 (stereo unspecified) | 7.8 µM |  |  |  |  | 
55 | CN(CCC#N)c1nc(N(C)C2CCN(Cc3ccccc3)C2)nc2ccsc12 (stereo unspecified) | > 100 µM |  |  |  |  | 
